Assay results from different studies.
Protocols differ between the studies behind these lines.
Target: Rhodopsin kinase GRK7 (GRK7, Homo sapiens, UniProt Q8WTQ7)
Sequence (Q8WTQ7 1-553, as in one of the studies): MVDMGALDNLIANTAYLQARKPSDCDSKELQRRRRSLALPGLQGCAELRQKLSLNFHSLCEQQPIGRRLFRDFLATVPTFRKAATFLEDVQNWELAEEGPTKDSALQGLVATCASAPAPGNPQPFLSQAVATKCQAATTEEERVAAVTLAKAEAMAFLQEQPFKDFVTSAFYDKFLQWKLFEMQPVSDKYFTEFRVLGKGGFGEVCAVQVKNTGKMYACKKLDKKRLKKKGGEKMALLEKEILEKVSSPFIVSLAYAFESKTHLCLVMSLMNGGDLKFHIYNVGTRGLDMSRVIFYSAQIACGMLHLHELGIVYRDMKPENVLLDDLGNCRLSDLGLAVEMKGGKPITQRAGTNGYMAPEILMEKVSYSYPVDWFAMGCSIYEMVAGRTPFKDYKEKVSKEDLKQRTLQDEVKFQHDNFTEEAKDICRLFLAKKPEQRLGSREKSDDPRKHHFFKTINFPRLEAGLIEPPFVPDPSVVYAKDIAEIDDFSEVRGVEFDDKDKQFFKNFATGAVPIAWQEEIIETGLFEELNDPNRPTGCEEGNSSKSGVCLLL

SMILES	read-out	method	tested at	remaining binding [%]
Cc1cnn2ncc(-c3ccnc(N(C)C)n3)c2c1	binding	–	1 µM	84
CCN1CCN(Cc2ccc(C(=O)Nc3ccc(C)c(Oc4ccc5c(c4)CC(=O)N5)c3)cc2C(F)(F)F)CC1	binding	competition with immobilised ligand	1 µM	100
c1cnn2ncc(-c3ccnc(N4CCC45COC5)n3)c2c1	binding	–	1 µM	66
O=C(c1ccc(Nc2nccc(-c3cc4ccccc4s3)n2)cc1)N1CCC(N2CCCC2)CC1	binding	competition with immobilised ligand	1 µM	79
C[C@H]1CCN(c2nccc(-c3cnn4ncccc34)n2)C1	binding	–	1 µM	78
O=S(=O)(NC1CCC(c2cc(F)ccc2F)(S(=O)(=O)c2ccc(Cl)cc2)CC1)C(F)(F)F (stereo not shown)	cell-free assay	competition with immobilised ligand	1 µM	100
CC1CCCN1c1nccc(-c2cnn3ncccc23)n1 (stereo not shown)	binding	–	1 µM	100
NS(=O)(=O)c1cc(NC(=O)Cc2ccccc2)ccc1Oc1cccc(Cl)c1	cell-free assay	competition with immobilised ligand	1 µM	77
O=C(c1ccc(Nc2ncc(Cl)c(-c3ccc(Cl)s3)n2)cc1)N1CCC(N2CCCC2)CC1	binding	competition with immobilised ligand	1 µM	84
O=C(NCC1CCOCC1)c1n[nH]cc1NC(=O)c1c(F)cccc1F	binding	competition with immobilised ligand	1 µM	89
N[C@@H]1CCN(c2nccc(-c3cnn4ncccc34)n2)C1	binding	–	1 µM	100
CCCOc1ccc([C@@H]2[C@@H](C(=O)O)[C@H](c3ccc4c(c3)OCO4)CN2CC(=O)Nc2c(CC)cccc2CC)cc1	cell-free assay	competition with immobilised ligand	1 µM	99
C[C@@H](c1ccc(-n2cnc3c(N)ncnc32)cc1)N1CCc2nn(C)c(Cc3ccccc3)c2C1=O	binding	competition with immobilised ligand	0.1 µM	72
CN(C)c1nccc(-c2cnc3ncccn23)n1	binding	–	1 µM	41
FC(F)(F)c1ccc2c(c1)nc(-c1cccnc1)n2C1CC1	cell-free assay	competition with immobilised ligand	1 µM	81
O=C(NCCCN1CCOCC1)c1ccc(Nc2nccc(-c3cc4ccccc4s3)n2)cc1	binding	competition with immobilised ligand	1 µM	100
O=C(Nc1cccnn1)N1CC(C/C=C/c2cncc(Oc3ccc(C(F)(F)F)cn3)n2)C1	cell-free assay	competition with immobilised ligand	1 µM	85
c1cncc(-c2cccc(Nc3nccc(NC4CCCCC4)n3)c2)c1	binding	competition with immobilised ligand	10 µM	16
O=C(NCCCC1CCCCC1)c1ccc(CNC(=O)c2cnn(-c3ccccc3)c2C(F)(F)F)cc1	cell-free assay	competition with immobilised ligand	0.1 µM	100
COc1cnc(Nc2cccc(S(N)(=O)=O)c2)nc1N1CCN(c2ccccc2)CC1	binding	competition with immobilised ligand	1 µM	58
F[C@@H]1CCN(c2nccc(-c3cnn4ncccc34)n2)C1	binding	–	1 µM	100
O=C(NCc1ncc(C(F)(F)F)cc1Cl)c1ccc2c(c1)C1(CCS(=O)(=O)CC1)[C@H](C1CC1)N2S(=O)(=O)c1ccc(F)cc1	cell-free assay	competition with immobilised ligand	1 µM	80
